# Assay outcomes: PubChem BioAssay, several laboratories
# Lipid droplet: modulators of hepatic lipid droplet formation; AID 1656; hit rate 0.4% among 240,000; AML12 mouse hepatocytes, oleate lipid droplets, BODIPY imaging; inhibition, % at 6.5 µM;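 active = lipid droplet intensity inhibited by at least 50%, with more than 500 cells counted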
#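 Assay system: AML12 mouse liver cells | Compound dosing: One dose, 6.5 µM compound | Read-out basis: Droplet intensity reduction, % inhibition | Measured by: Fluorescence imaging, 20x objective, two fields per well | Schedule: Overnight treatment with compound plus oleate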
# KLK5 inh: blocks human kallikrein 5 protease activity | Q9Y337 | hit rate 0.59% among 210,000 | recombinant hK5, fluorogenic AMC substrate cleavage | inhibition, % at 5 µM;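 active = inhibition of 40% or more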;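 also: 0% = enzyme controls without compound and 100% = no-enzyme blanks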
# Target sequence (Q9Y337 67-293 limits assumed): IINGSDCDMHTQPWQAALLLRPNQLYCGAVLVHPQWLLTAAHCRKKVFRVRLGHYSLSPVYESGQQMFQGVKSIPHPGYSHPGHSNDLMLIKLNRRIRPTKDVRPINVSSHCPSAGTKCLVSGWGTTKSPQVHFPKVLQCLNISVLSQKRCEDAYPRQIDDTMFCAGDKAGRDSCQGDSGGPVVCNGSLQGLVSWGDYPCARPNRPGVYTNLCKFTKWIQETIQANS
# Biofilm kill mix: mixtures killing C. albicans biofilm; C. albicans biofilm persisters + clotrimazole, fluorescence viability; primary screen in compound mixtures of four per well; inhibition, % at 7.6 µM; hit rate 0.02% among 120,000;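 active = inhibition above 30.3% in the primary screen of four-compound pools, then above 30% when the compound was retested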;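 also: compounds exposed to preformed 24 h biofilms for 48 h; 0% = untreated biofilm control and 100% = clotrimazole plus chlorhexidine kill blank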
#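 Assay system: C. albicans biofilms / Medium: RPMI/MOPS medium, pH 7.0 / Schedule: biofilm formation 24 h, compound exposure 48 h, 37 °C / Measured by: Alamar Blue fluorescence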
# FXIIa inh: inhibitors of human coagulation factor XIIa; hit rate 0.3% among 220,000; AID 800; inhibition, % at 5 µM; purified FXIIa, Boc-QGR-AMC fluorogenic substrate, 2 h; in the data active = inhibition above about 40%;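 also: 0% = enzyme with no compound and 100% = blank without enzyme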
# FXIa inh: factor XIa (human) inhibition. inhibition, % at 5 µM. AID 798. P03951. purified FXIa, Boc-Glu-Ala-Arg-AMC fluorogenic substrate. hit rate 0.14% among 220,000;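 active = inhibition of at least 40%; inactive = inhibition below 40%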;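 also: fluorescence of freed AMC excited at 355 nm; 0% = enzyme without compound and 100% = no enzyme blank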
# thrombin 1536: thrombin (human) inhibition; inhibition, % at 5 µM; P00734; alpha-thrombin, Boc-VPR-AMC fluorogenic substrate cleavage; hit rate 0.26% among 220,000;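 active = inhibition at or above 40%; inactive = inhibition below 40%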;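 also: 0% = enzyme with no compound and 100% = wells without enzyme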
#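 System: Human alpha-thrombin protein | Medium: pH 7.5 Tris (50 mM) with NaCl 150 mM, Tween 20 0.05% | Times: Enzyme reaction carried out at room temperature | Detection: AMC fluorescence, 355/460 nm | Evaluation: Percent inhibition scaled between no-compound controls and no-enzyme blanks | Benchmarks: Enzyme without compound as high, wells lacking enzyme as low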
# Hep lipid conf: hepatic lipid droplet formation inhibition, confirmed; shares compounds with Lipid droplet; AML12 mouse hepatocytes, BODIPY lipid droplet imaging; droplets induced with 100 µM oleic acid; inhibition, % at 5.2 µM; hit rate 65% among 870; AID 463183;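 active = inhibition of lipid droplet metric at least 50%, with more than 300 cells in each of four replicates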;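 also: plate controls were DMSO with oleic acid for no effect and 5 µM Triacsin-C for full effect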
# AML12 cytotox: toxic to AML12 mouse hepatocytes in counter-screen; shares compounds with Lipid droplet; DAPI nuclear morphology cytotoxicity imaging; active compounds read high; cells fed 100 µM oleate overnight; z-score at 5 µM; hit rate 3% among 870; AID 463200; in the data active = z-score above about 6.3;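 also: compound exposure lasted overnight at 37 °C before fixation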
# An asterisk follows results filed as active; / = no result given. Hits are enriched below; roughly 1.1% of the tested compounds scored in any of these assays.
SMILES,Lipid droplet,KLK5 inh,Biofilm kill mix,FXIIa inh,FXIa inh,thrombin 1536,others
CN(CC1COc2ccccc2O1)c1nc(-c2cccnc2)nc2ccccc12 (configuration not stated),/,53*,/,10,11,17,
CCOc1ccc(-c2c(C)n(-c3ccc(OCC)cc3)c3[n+]2CCCCC3)cc1,0,36,13,46*,51*,6,
CCNc1cc(N2CCNCC2)ccc1[N+](=O)[O-],-6,28,9,28,68*,34,
CCC(=O)N1CC(=O)Nc2ccc(Br)cc2C1c1ccccc1 (configuration not stated),6,0,4,3,-2,-3,
C=COCCn1c(C)c(C(C)=O)c2cc(O)ccc21,-6,-1,16,7,-4,-11,
NNC(=O)CN1C(=O)CN=C(c2ccccc2)c2cc(Br)ccc21,-6,27,19,44*,19,33,
CC1(C)CN=C(Nc2ccc(F)c(Cl)c2)S1,116*,-1,9,8,1,-1,Hep lipid conf=3;AML12 cytotox=-0.0092
Cc1ccccc1N1C(=O)CC(=O)NC1=O,/,-1,/,20,14,2,
CCCCc1ccc(NC2=NCCCS2)cc1,-2,/,/,/,/,/,
O=C(NCCN1CCOCC1)c1ccc(Cl)nc1Cl,-5,8,27,15,8,/,
COc1cc(C(CN)CC(=O)O)ccc1O (configuration not stated),2,-2,29,11,4,0,
Cc1nn(Cc2ccccc2)c(Cl)c1C(=O)OC(C)C(=O)Nc1ccc(F)cc1Cl (configuration not stated),-27,-7,12,7,2,-5,
Cc1ccc2c(c1)c(=O)c1c3n2CCN(CC2CO2)C3CC1 (configuration not stated),5,11,10,7,-5,-7,
CC(=O)c1c(C)n(CCCOC(C)C)c2ccc(O)cc12,-9,43*,/,-9,3,37,
Cc1cccc(CCNCc2cc3cccc(C)c3[nH]c2=O)c1,-14,/,/,/,/,/,
CCOC(=O)C1(c2ccccc2)CCN(Cc2cccc(C(=O)O)c2)CC1,/,44*,/,19,12,20,
CN(C)C(=O)CSc1nnc([C@@H](N)Cc2ccccc2)o1,/,23,/,61*,13,61*,
CC(=O)N1CCN(c2ccc(N=Cc3c(O)n(-c4ccc(Cl)cc4)c(=O)[nH]c3=O)cc2)CC1,-1,59*,/,15,9,10,
C[C@]12CCC(=O)C=C1CCC1C2CC[C@@]2(C)C1CC[C@@]2(O)CC#N (some centres not stated),/,62*,8,17,9,16,
C=CCn1c(O)c(C(C)=O)c(=O)[nH]c1=O (tested in a mixture with another compound),2,-5,19,8,0,3,
N=c1n(CCO)c2ccccc2n1Cc1ccccc1,/,30,/,17,14,67*,
CCC(=NCC1CCCO1)c1c(O)n(-c2ccc(Cl)cc2)c(=O)[nH]c1=O (configuration not stated),/,-21,/,13,-1,4,
CCc1ccccc1N1C(=O)CC(=O)NC1=O,14,34,19,29,42*,46*,
COc1ccccc1-n1c(O)c(/C=N/N2CCCCC2)c(=O)n(-c2ccccc2OC)c1=S,3,-2,25,-1,2,-5,
CN(CCc1nnc(N)s1)[N+](=O)[O-],-7,10,10,7,-3,-4,
SMILES,Lipid droplet,KLK5 inh,Biofilm kill mix,FXIIa inh,FXIa inh,thrombin 1536,others
COC(=O)C1=CO[C@@H](C)[C@@H]2CN3CC[C@]4(C(=O)Nc5ccccc54)[C@@H]3C[C@H]12,-4,-6,5,5,0,-2,
Cc1ccc(NC(=O)[C@@H](NC(=O)N2C[C@H]3C[C@@H](C2)c2cccc(=O)n2C3)C(C)C)cc1,-15,/,/,/,/,/,
CC1CCCC(C)N1/N=C/c1c[nH]c2ccc(Br)cc12 (configuration not stated),-2,45*,20,19,1,18,
COc1ccc(OCC(=O)N2CCN(C/C=C/c3ccccc3)CC2)cc1,0,26,21,/,38,82*,
O=c1[nH]c(=O)n(Cc2ccco2)c(O)c1C=NCc1ccco1,/,44*,/,1,16,14,
CN1CCC(N(C)c2nc(-c3ccc([N+](=O)[O-])cc3)nc3ccccc23)CC1,17,-13,/,12,8,-3,
CN(C)C(Cc1ccccc1)C(=O)c1ccc(-c2ccccc2)cc1 (configuration not stated),1,98*,/,13,11,17,
C[C@]12CCC(=O)C=C1CC[C@@H]1[C@@H]2CC[C@@]2(C)[C@H]1CC[C@]2(C)O,-2,/,/,/,/,/,
CCCC(C)C1C(C#N)=C(N)Oc2c1c(=O)oc1ccccc21 (configuration not stated),-14,68*,/,26,16,10,
CCN(CC)CCN=Cc1c(O)n(Cc2ccco2)c(=O)[nH]c1=O,-3,-5,1,4,-1,-9,
CCN(CC)c1ccc(N=Cc2c(O)n(-c3ccc(Cl)cc3)c(=O)[nH]c2=O)cc1,/,3,/,18,6,-1,
CCc1ccc(-n2c(O)c(C(C)=O)c(=O)[nH]c2=O)cc1 (tested in a mixture with another compound),70*,-4,16,5,0,-3,Hep lipid conf=23;AML12 cytotox=-1.3
CN1CCN(Cc2cn(C)c3ccccc23)CC1CCO (configuration not stated),-6,/,/,/,/,/,
CC1(C)CN=C(Nc2ccc(F)c(F)c2)S1,/,-11,/,12,4,-3,
Cc1c(C(=O)O)cc(-c2ccccc2)n1Cc1ccccc1,3,/,/,/,/,/,
CCC(=NCC1CCCO1)c1c(O)n(-c2ccccc2)c(=O)[nH]c1=O (configuration not stated),3,61*,/,18,18,15,
CC1CC(NC(=O)C2C3CCC(O3)C2C(=O)O)CC(C)(C)C1 (configuration not stated),-11,-5,15,46*,23,-4,
O=P(C(=Nc1ccc(Cl)cc1)N1CCOCC1)(N1CCOCC1)N1CCOCC1,-4,42*,8,20,15,28,
Cn1nnc(CC[N+](C)(C)C)n1,-8,38,25,27,56*,43*,
CCOP(=O)(OCC)C(NC(=O)CN1C(=O)c2ccccc2S1(=O)=O)C(Cl)(Cl)Cl (configuration not stated),-5,-10,9,6,4,-2,
COc1ccc(NC(=O)c2cc([N+](=O)[O-])ccc2N2CCNCC2)cc1,9,51*,9,29,23,5,
CN(C)CP(=O)(Nc1ccccc1)N(C)C (configuration not stated),/,67*,/,19,5,27,
CCN(CC)C1=NC(=[N+](CC)CC)c2ccccc21,/,18,/,10,1,-2,
Cc1ccccc1NC(=O)CCl,3,-5,21,13,1,50*,
CCOc1ccc(-n2c(-c3ccoc3)nc3ccccc3c2=O)cc1,11,-31,/,10,2,5,
